Source: PubChem
Rows were chosen to be rich in hits. Some 1.3% of all compounds tested hit in one or more screens of this group.
CHT allo act: allosterically activates the human high affinity choline transporter. Q9GZV3. CHT-expressing cells, membrane potential dye, choline EC20; stronger effect = higher value; LV-AA mutant CHT in HEK293 cells. B-score at 10 µM. hit rate 0.49% among 310,000. AID 488977;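 active means initial fluorescence not abnormally high and integrated response B-score, plate-corrected, over 3 SD above library mean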
proCasp3 act: activators of human procaspase-3. P42574. recombinant procaspase-3 D3A, Ac-DEVD-pNA absorbance 405 nm. activation, % at 8.5 µM. hit rate 0.11% among 330,000;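 active means activation above the mean of all tested compounds plus 3 SD, cut at about 21% in these data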;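 further: 0% = DMSO alone and 100% = DMSO wells spiked with extra 5 µM PC-3 D3A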
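Technique: 405 nm absorbance of p-nitroaniline, reads at 0 and 120 min; Test system: Procaspase-3 D3A mutant; Incubation: 1 h enzyme-compound preincubation, then 2 h substrate reaction, 25 °C; Repeats: singlicate, each compound tested once; Benchmarks: low control DMSO wells, high control DMSO plus 5 µM PC-3 D3A.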
CHT block: inhibitors of human choline transporter CHT; Q9GZV3; CHT-expressing cells, membrane potential dye, choline response; stronger effect = lower value; B-score at 10 µM; hit rate 0.86% among 310,000; AID 488975;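 active means B-score over 3 SD under the library average, and starting fluorescence ratio not unusually high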;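 further: choline stimulus applied at its EC90 after an EC20 pre-addition; B-score computed on integrated fluorescence ratio after choline addition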
procasp7 counter: activates human procaspase-7, counter-screen for procaspase-3 activators; P55210; recombinant procaspase-7, Ac-DEVD-pNA absorbance 405 nm; D23A/D198A/D206A triple mutant, cannot self-cleave; scale: DMSO 0, 5 µM enzyme 100; activation, % at 8.5 µM; hit rate 0.093% among 330,000;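 active means percent activation above the screen-wide mean plus 3 SD, cut at about 25% in these data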
Target sequence (P55210 whole entry D23A/D198A/D206A): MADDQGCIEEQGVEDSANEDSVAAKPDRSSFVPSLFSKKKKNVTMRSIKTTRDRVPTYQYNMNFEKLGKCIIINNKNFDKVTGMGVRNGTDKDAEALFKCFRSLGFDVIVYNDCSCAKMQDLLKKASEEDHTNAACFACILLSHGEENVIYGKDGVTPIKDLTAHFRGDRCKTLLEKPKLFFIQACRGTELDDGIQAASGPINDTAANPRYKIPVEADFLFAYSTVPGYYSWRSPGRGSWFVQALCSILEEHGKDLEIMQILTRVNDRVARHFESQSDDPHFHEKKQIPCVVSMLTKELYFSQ
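Assay system: Uncleavable procaspase-7 mutant enzyme | Input: 2 µM procaspase-7 mutant as dispensed | Timing: 1 h compound preincubation, 2 h substrate cleavage, 25 °C | Repeats: One well per compound | Control set: DMSO wells as 0%, DMSO with 5 µM added PC-7 as 100% | Technique: Epi-absorbance of released pNA at 405 nm, two timepoints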
PC3 D3A act: counter-screen for dual procaspase-3/7 activators: human procaspase-3 activation; 290 tested, under 10 active; shares compounds with procasp7 counter; recombinant PC-3 D3A, Ac-DEVD-pNA absorbance 405 nm; aspartates 9, 28, 175 changed to alanine; 100% = enzyme control; activation, % at 8.5 µM; AID 493114;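 active means mean percent activation across triplicates above a set limit taken from the earlier primary procaspase-3 screen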;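 further: 0% = DMSO wells and 100% = DMSO wells with 5 µM added PC-3 D3A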
Procasp7 act: confirmation of dual procaspase activators: human procaspase-7 activation. shares compounds with procasp7 counter. 290 tested, under 10 active. recombinant procaspase-7, Ac-DEVD-pNA absorbance 405 nm; D23A/D198A/D206A mutant that cannot self-cleave. activation, % at 8.5 µM. AID 493115;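 active means mean activation above a set limit carried over from the earlier primary screen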;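 further: 0% = DMSO only and 100% = DMSO with added 5 µM PC-7 enzyme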
Active calls of the source: *; i = inactive; . = not tested or not shown.

SMILES	CHT allo act	proCasp3 act	CHT block	procasp7 counter	PC3 D3A act	Procasp7 act
COc1ccc(CN(C)C(=O)C(Cc2ccccc2)NC(=O)c2ccccc2)c(OC)c1 (stereo not given)	i	-2	i	0	.	.
CCN(CC(=O)NCc1ccc(Cl)cc1)C(=O)Cc1ccc(OC)cc1	i	8	i	3	.	.
Cc1cccc(-n2c(CNC(=O)c3ccc(S(=O)(=O)N4CCCCC4)cc3)n[nH]c2=S)c1	i	-3	i	0	.	.
C=CCSc1nnc(-c2cc3c(s2)-c2ccccc2CC3)o1	i	18	i	28*	-29	-27
CC1SC(c2ccc(F)cc2)N(CCc2ccccc2)C1=O (stereo not given)	i	-5	i	-9	.	.
COC(=O)CSc1nc(C)c(C(=O)Nc2ccccc2C)c(-c2ccc(Cl)cc2)c1C#N	i	21	i	32*	4	-22
COc1ccc(-c2cc3nc(-c4ccccc4)cc(N4CCCC(O)C4)n3n2)cc1 (stereo not given)	i	29*	i	58*	-2	-5
COc1ccc2c(-c3ccc(S(N)(=O)=O)cc3)c(-c3ccc(S(C)(=O)=O)cc3)sc2c1	.	23*	.	44*	-28	-38
COc1ccc(C(=O)CC(=O)c2ccc(F)cc2)cc1	i	-8	i	-29	.	.
CC1CCCCN1CCCNC(=O)C1CCCN(c2ncnc3c2nc2n3CCCCC2)C1 (stereo not given)	i	8	i	6	.	.
NS(=O)(=O)c1ccc(N2N=C(c3ccccc3)CC2c2cccc(Br)c2)cc1 (stereo not given)	.	29*	.	32*	-31	-34
COc1cc(OC)c(OC)cc1/C=C1/Cc2ccccc2C1=O	i	13	i	28*	-1	1
Cn1c2ccccc2c(=O)c2cc(C#Cc3ccsc3)ccc21	i	39*	i	40*	-30	-36
COc1ccc(Cl)cc1NC(=O)CN1CCCC1	i	5	i	-1	.	.
Cn1c2ccccc2c(=O)c2cc(C#CC3(O)CCCCC3)ccc21	i	41*	i	180*	-30	-36
CCOC(=O)c1sc(=S)n(-c2ccccc2)c1N	i	6	i	-1	.	.
O=C1OCCN1C(=O)[C@H]1[C@H](c2ccc(F)cc2)C(c2ccc(F)cc2)=NN1c1ccc(Br)cc1	i	20	i	10	.	.
CCN1CCN(CCCNC(=O)c2ccc(/C=C3/Oc4ccccc4N(Cc4cccc(C)c4)C3=O)cc2)CC1	i	8	i	28*	-29	-36
COc1cc(-n2c(=O)c3ccccc3n(Cc3cccnc3)c2=O)cc(OC)c1OC	i	-7	i	27*	2	1
Cc1cc(C)c2c(N)c(C(=O)N/N=C/c3ccccc3)sc2n1	i	35*	i	32*	-28	-36
CN(CCO)c1cc(NCCCN2CCC(Cc3ccccc3)CC2)c2nonc2c1[N+](=O)[O-]	i	1	i	-3	.	.
COc1ccc(CNC(=O)C2CCN(c3cc(C(=O)Nc4cccc(OC)c4)ccn3)CC2)cc1	i	6	i	53*	0	4
Cc1ccc(Cl)cc1C1=CC(=O)C[C@H](c2ccc(F)cc2)C1	.	3	.	27*	0	0
COc1ccc(N=c2sc3ccccc3n2C)cc1	i	-1	i	7	.	.
COc1ccc(CCC(=O)OCC(=O)NCc2ccc(OC)c(OC)c2)cc1OC	.	-5	.	9	.	.
COc1ccc(N2CCN(C(=O)CN3C(=O)NC4(CCCCC4C)C3=O)CC2)cc1 (stereo not given)	.	13	.	3	.	.
CCn1nc(NC(=O)c2ccccc2)c2cc3cccc(C)c3nc21	i	53*	i	50*	-29	-35
COCCn1c(-c2ccc(Br)cc2)csc1=Nc1cccnc1	i	-4	i	4	.	.
Cn1c2ccccc2c(=O)c2ccc(C#Cc3ccccn3)cc21	i	8	i	27*	-30	-37
COC(=O)c1ccc(CNC(=O)[C@@H]2CCCN2S(=O)(=O)c2ccccc2F)cc1	.	8	.	26*	3	1
